Apaf1 activ: activators of human Apaf-1 apoptosome | Apaf-1 apoptosome caspase-3 activation, DEVD-Rh110 fluorescence; stronger effect = lower value | O14727 | hit rate 0.31% among 330,000 | activity change, negative = activation, % at 20 µM;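 active means activity change at or below -40% at 20 µM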
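Assay system – biochemical Apaf-1 apoptosome reconstitution · Medium – 20 mM HEPES buffer, pH 7.5, containing CHAPS and BSA · Incubation – 30 min preincubation, 50 min reaction, room temperature · Measured by – Caspase-3-released Rh110 fluorescence, 540 nm emission, 480 nm excitation · Read-out – Caspase-3 cleavage activity downstream of Apaf-1 activation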
Rh110 interf act: interferes with Rh110 fluorescence, flagging false Apaf-1 activators | shares compounds with Apaf1 activ | Rh110 fluorescence interference, quenched caspase reaction, Ex480/Em540 | fluorescence interference (activity change), % at 20 µM, hits read low | 980 tested, under 10 active | AID 504616;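 active means mean activity change at or below -40% when tested at 20 µM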
Apaf-1 act conf2: confirmation of human Apaf-1 activators; shares compounds with Apaf1 activ; reconstituted apoptosome caspase-3 activity, DEVD-Rh110 fluorescence; stronger effect = lower value; activity change, negative = activation, % at 20 µM; hit rate 5% among 980; AID 504617;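 active means mean activity change at or below -40%, meaning activation of 40% or more, at 20 µM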
Apaf1 act interf: shows fluorescence interference in the Apaf-1 activator assay format. shares compounds with Apaf1 activ. fluorescence interference counterscreen. EC50, µM. 55 tested, under 10 active; call rule not given here
* marks the source's active call; other numbers are inactive results; . = no result shown. These entries were drawn from the full list.

SMILES | Apaf1 activ | Rh110 interf act | Apaf-1 act conf2 | others
CN(C)CCN(C(=O)c1cccc2ccccc12)c1nc2cc3c(cc2s1)OCO3 | 52 | . | .
Cc1nn(Cc2ccc(F)cc2)c(Cl)c1/C=N/NC(=O)c1cccnc1 | -49* | -2 | 10
N=C1SC(c2ccccc2)C(=O)N1c1ncc(Cc2ccccc2Cl)s1 (stereo not given) | -171* | -6 | 11
CCCN1CCCc2cc(CN)ccc21 | 84 | . | .
CC1CC(C)(C)CC2(C1)NC(=O)N(CC(=O)Nc1ccc3[nH]c(=O)[nH]c3c1)C2=O (stereo not given) | 44 | . | .
COc1ccc(OC)c(Nc2cc3ccccc3c(=O)[nH]2)c1 | 97 | . | .
Cc1ccc(C)c(S(=O)(=O)c2c(C)cc(C)nc2Cl)c1 | -303* | 1 | 8
CC1CCCCC1NS(=O)(=O)c1ccc(S(=O)(=O)N2CCN(CCC#N)CC2)cc1 (stereo not given) | -65* | 1 | 9
O=C(c1cccc(S(=O)(=O)N2CCN(c3ccc(F)cc3)CC2)c1)N1CCCCCCC1 | 42 | . | .
Brc1ccc(-c2cn3nc4c(nc3n2)CCCC4)cc1 | 41 | . | .
CCOC(=O)Cc1csc(N/C(=N/S(=O)(=O)c2ccc(Cl)cc2)c2ccccc2)n1 | 63 | . | .
COC(=O)CCC(=O)OC1(C)C(=O)C=C2C=C(C3CC3)N(CCc3ccccn3)C=C2C1=O (stereo not given) | 53 | . | .
C#CCOCCOCCOCCNc1nc(N2CCN(C(=O)CCCCCCCCCCNC(=O)[C@H]([C@@H](C)CC)n3cc(CCCCCN)nn3)CC2)nc(N2CCN(C(=O)CCCCCCCCCCNC(=O)[C@@H]([C@H](C)O)n3cc(C)nn3)CC2)n1 | 50 | . | .
CCCCC[n+]1ccn(C2=C([O-])c3ccccc3C(=O)/C2=N\S(=O)(=O)c2ccccc2)c1 | 53 | . | .
COc1ccc(C(=O)/C=C/N(C)C)cc1OC | -107* | 3 | 8
Cc1cccc(C)c1OCc1cc(C(=O)NCC2CCCCC2)no1 | -57* | 2 | 13
CC(=O)N1CCN(C(=S)NC(=O)C23CC4CC(CC(C4)C2)C3)CC1 | 48 | . | .
C#CCOCCOCCOCCNc1nc(N2CCN(C(=O)CCCCCCCCCCNC(=O)[C@H]([C@@H](C)CC)n3cc(CCCCN=C(N)N)nn3)CC2)nc(N2CCN(C(=O)CCCCCCCCCCNC(=O)[C@@H]([C@H](C)O)n3cc(C)nn3)CC2)n1 | 45 | . | .
Cc1cc(C)cc(NC(=O)C2CCN(S(C)(=O)=O)CC2)c1 | -67* | 1 | 0
Cc1ccc(C(=O)NCC(=O)N2CCCCCCC2)cc1 | 61 | . | .
O=C(O)c1cccc(CN2C(=O)CSC2=O)c1 | -52* | 0 | 8
CC1=NN(c2ccc(Br)cc2)C(=O)/C1=C/c1ccc(-c2ccccc2C(=O)O)o1 | 78 | . | .
FC(F)(F)c1ccc(CN2C[C@@H]3C(c4ccc(Cl)nc4)C4(c5cccnc5)CC3(C4)[C@H]2c2ccccc2)cc1 (stereo not given in full) | 42 | . | .
O=C(O)c1cccc(-c2ccc(/C=c3/sc4nc5ccccc5n4c3=O)o2)c1 | -195* | 5 | 41 | Apaf1 act interf=>100
COc1ccc(Cl)cc1C(=O)NNC(=O)COC(=O)c1ccc(Br)o1 | -41* | 11 | 13
SMILES | Apaf1 activ | Rh110 interf act | Apaf-1 act conf2 | others
Cc1c(C)n(CCC(=O)O)c2ccccc12 | -70* | -3 | 10
COc1cc2c(cc1OC)CN(Cc1cc(=O)oc3cc(C)c(Cl)cc13)CC2 | -43* | 14 | 24
Cc1ccc(NC(=S)Nc2cccc3ccccc23)cc1F | 89 | . | .
CC(C(=O)O)N1C(=O)/C(=C/C=C/c2ccco2)SC1=S (stereo not given) | 47 | . | .
COc1cc(N)c(Cc2nccc3cc(OC)c(OC)cc23)cc1OC | 47 | . | .
CC(Cc1c[nH]c2ccccc12)C(=O)O (stereo not given) | -351* | 8 | -120* | Apaf1 act interf=>100
CC(N=Cc1cccc(O)c1O)c1ccccc1 (stereo not given) | 71 | . | .
Cc1ccc(S(=O)(=O)/N=C2\C=C(Nc3cccc(C(=O)O)c3)C(=O)c3ccccc32)c(C)c1 | 90 | . | . | Apaf1 act interf=>100
Cc1ccc(C)c(S(=O)(=O)C(C#N)c2nc3ccccc3nc2N2CCCC2)c1 (stereo not given) | 87 | . | .
Cc1ccc(NC(=O)CC(C)N2CCCC2)cc1 (stereo not given) | -79* | 10 | 13
Cc1cc([N+](=O)[O-])c(C)cc1-c1ccc(/C=N/NC(=O)c2cccnc2)o1 | 55 | . | .
CC(C)N1CCN(Cc2cnc(-c3ccccc3)s2)CC1CCO (stereo not given) | -46* | 0 | 9
CCCCCNC(=O)c1cn(CC)c2cc(N3CCN(C)CC3)c(F)cc2c1=O | -72* | 5 | 14
Oc1ccc(/C=N/Nc2cc(N3CCCC3)nc(N3CCCC3)n2)cc1 | 97 | . | .
COC(=O)c1nn(-c2ccc(OC)cc2)c(=O)cc1NN | 42 | . | .
CC(=O)c1ccc(NC(=O)c2noc(C(C)C)c2[N+](=O)[O-])cc1 | -127* | 5 | -4
CN(Cc1c(F)cccc1Cl)c1nnnn1-c1ccccc1 | -64* | 8 | 9
CCCCCCCCCCCCCCCC[n+]1ccc(C(N)=O)cc1 | 73 | . | .
O=C(CSc1nnnn1-c1ccc(C(=O)O)cc1)NC1CC1 | -324* | -3 | 7
CCCCNC(=O)C(C1CCCCC1)N(CCN(C)C)C(=O)CCCN1C(=O)NC(c2ccc(-c3ccccc3)cc2)C(C(=O)OCc2ccccc2)=C1C (stereo not given) | 64 | . | .
CN(C)CCCN(C(=O)c1ccc(S(=O)(=O)N2CCc3ccccc3C2)cc1)c1nc2ccc(F)cc2s1 | 70 | . | .
Cc1ccc(C)c(S(=O)(=O)NCc2ccc(C(=O)N3CCOCC3)cc2)c1 | -47* | 8 | 11
Cn1c(=O)c2c(-c3ccc(C(C)(C)C)cc3)n(N3CCOCC3)cc2n(C)c1=O | -60* | 14 | 16
Cc1ccc(-c2nn3c(-c4ccco4)nnc3c3ccccc23)cc1S(=O)(=O)NCC1CCCO1 (stereo not given) | 66 | . | .
CCOc1ccc(/C=C/[N+](=O)[O-])c2ccccc12 | 80 | . | .
O=C(c1ccccc1)N1CCCC(c2ccc(Cl)cc2)=N1 | -41* | 19 | 15
CC[C@@H](C)[C@@H]1CN([C@@H](CN2CCC[C@H]2CN2C(N)=NC[C@H]2C(C)C)C(C)C)C(=N)N1CCCC1CCCC1 | 40 | . | .
CC(=O)c1ccc(NC(=S)Nc2cccc3ccccc23)cc1 | 45 | . | .
CC(=O)NC1=C(N(C)C2CCS(=O)(=O)C2)C(=O)c2ccccc2C1=O (stereo not given) | 54 | . | .
Cc1cccc(/C=N/Nc2cc(N3CCOCC3)nc(N3CCOCC3)n2)c1 | 68 | . | .

High-throughput results deposited in PubChem by Sanford-Burnham Center for Chemical Genomics.
